Experiment [1] has as its system Hepatitis C virus. The experiment in a line: Inhibition of RNA copy numbers in HCV 1b-N replicon cells with NS5B M414T mutant at EC50 after 4 days. Format: functional, Hepacivirus hominis, genotype 1b strain N. The arrangement: scale not given: the % may be the effect or the level left. Summed up: (§1)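 1b-N replicon cells treated with compound for 4 days, with a no-compound control. Total RNA was extracted and HCV RNA copy number quantified by TaqMan real-time RT-PCR, normalised per 1 pg total RNA.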
(In general: A replicon is a self-replicating genome or part of one, used to study replication in cells.)

The subject of experiment [2] is Hepatitis C virus. Kind of experiment: Inhibition of RNA copy numbers in HCV 1b-N replicon cells with NS5B M414T mutant at 10 times EC50 after 4 days. Format: functional, Hepacivirus hominis, genotype 1b strain N. The arrangement: scale not given: the % may be the effect or the level left. An outline of the steps: as §1
The subject of experiment [3] is Hepatitis C virus. The experiment in a line: Inhibition of RNA copy numbers in HCV 1b-N replicon cells with NS5B M414T mutant at 100 times EC50 after 4 days. The arrangement: scale not given: the % may be the effect or the level left. In kind it is functional, Hepacivirus hominis, genotype 1b strain N. Summed up: as §1
Experiment [4] deals with Hepatitis C virus. Kind of experiment: Antiviral activity against HCV 1b-N. In kind it is functional, organism-based, Hepacivirus hominis. As to conditions: genotype 1b strain N. An outline of the steps: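 1b-N subgenomic replicon cells, grown in DMEM with 10% FBS, blasticidin and G418, seeded at 4,000 cells/well with eight serial compound dilutions. Replicon RNA copy number was quantified by TaqMan real-time RT-PCR, and EC50 was taken as the concentration giving 50% inhibition of copy number.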

The test system of experiment [5] is Hepatitis C virus. Kind of experiment: Decrease in NS5B M414T mutant in HCV 1b-N replicon cells treated with 70 nM assessed as mutant level after drug withdrawal on day 4 and measured at day 18 and 28. Format: functional, Hepacivirus hominis, genotype 1b strain N. The arrangement: scale not given: the % may be the effect or the level left. An outline of the steps: (§2)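 Replicon cells, 2 × 10⁵ per 10-cm dish, received inhibitor for 4 days, then drug was removed and culture continued to day 28, splitting 1:10 at 90% confluence. Cells were trypsinised and PBS-washed before RNA extraction. %M414T was measured by RT, first-round PCR, then allele-specific SYBR green real-time PCR as 100 × M414T/(M414T + wild-type copies), mean of three experiments.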

Experiment [6] deals with Hepatitis C virus. Kind of experiment: Decrease in NS5B M414T mutant in HCV 1b-N replicon cells treated with 70 nM assessed as mutant level after drug withdrawal on day 4 and measured at day 10. The arrangement: scale not given: the % may be the effect or the level left. In kind it is functional, Hepacivirus hominis, genotype 1b strain N. Summed up: as §2
Experiment [7] relates to Hepatitis C virus. Kind of experiment: Increase in NS5B M414T mutant levels in HCV 1b-N replicon cells at 7000 nM after 3 days relative to baseline. In kind it is functional, Hepacivirus hominis, genotype 1b strain N. An outline of the steps:
(§3)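 1b-N replicon cells, 2 × 10⁴ per well, were exposed to inhibitor for up to 4 days, PBS-washed, and total RNA extracted. RNA was reverse transcribed at 50°C for 50 min, then NS5B was amplified by first-round PCR for 25 cycles. Allele-specific SYBR green real-time PCR used M414-wild-type or T-specific antisense primers. %M414T = 100 × M414T/(M414T + wild-type copies), mean of three experiments.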

Experiment [8] deals with Hepatitis C virus. Kind of experiment: Increase in NS5B M414T mutant levels in HCV 1b-N replicon cells at 700 nM after 3 days relative to baseline. Format: functional, Hepacivirus hominis, genotype 1b strain N. An outline of the steps: as §3
Experiment [9] has as its system Hepatitis C virus. The experiment in a line: Increase in NS5B M414T mutant levels in HCV 1b-N replicon cells at 70 nM after 3 days relative to baseline. Format: functional, Hepacivirus hominis, genotype 1b strain N. Summed up: as §3
Experiment [10] relates to Hepatitis C virus. The experiment in a line: Increase in NS5B M414T mutant levels in HCV 1b-N replicon cells at 7000 nM after 2 days relative to baseline. Format: functional, Hepacivirus hominis, genotype 1b strain N. An outline of the steps: as §3
Experiment [11] has as its system Hepatitis C virus. Kind of experiment: Increase in NS5B M414T mutant levels in HCV 1b-N replicon cells at 700 nM after 2 days relative to baseline. In kind it is functional, Hepacivirus hominis, genotype 1b strain N. An outline of the steps:
as §3

The subject of experiment [12] is Hepatitis C virus. The experiment in a line: Increase in NS5B M414T mutant levels in HCV 1b-N replicon cells at 70 nM after 2 days relative to baseline. Format: functional, Hepacivirus hominis, genotype 1b strain N. An outline of the steps:
as §3

Experiment [13] deals with Hepatitis C virus. The experiment in a line: Increase in NS5B M414T mutant levels in HCV 1b-N replicon cells at 700 nM after 4 days relative to baseline. In kind it is functional, Hepacivirus hominis, genotype 1b strain N. Summed up:
as §3

The test system of experiment [14] is Hepatitis C virus. The experiment in a line: Increase in NS5B M414T mutant levels in HCV 1b-N replicon cells at 7000 nM after 4 days relative to baseline. Format: functional, Hepacivirus hominis, genotype 1b strain N. Summed up:
as §3

Experiment [15] concerns Hepatitis C virus. Kind of experiment: Increase in NS5B M414T mutant levels in HCV 1b-N replicon cells at 70 nM after 4 days relative to baseline. Format: functional, Hepacivirus hominis, genotype 1b strain N. An outline of the steps:
as §3

Experiment [16] has as its system Hepatitis C virus. The experiment in a line: Decrease in NS5B M414T mutant in HCV 1b-N replicon cells treated with 700 nM assessed as mutant level after drug withdrawal on day 4 and measured at day 10. In kind it is functional, Hepacivirus hominis, genotype 1b strain N. The arrangement: scale not given: the % may be the effect or the level left. An outline of the steps:
as §2

The subject of experiment [17] is Hepatitis C virus. The experiment in a line: Decrease in NS5B M414T mutant in HCV 1b-N replicon cells treated with 700 nM assessed as mutant level after drug withdrawal on day 4 and measured upto day 28. In kind it is functional, organism-based. As to conditions: Hepacivirus hominis; genotype 1b strain N. An outline of the steps: as §2
Experiment [18] concerns Hepatitis C virus. The experiment in a line: Decrease in NS5B M414T mutant in HCV 1b-N replicon cells treated with 7000 nM assessed as mutant level after drug withdrawal on day 4 and measured upto day 28. The settings on record: Hepacivirus hominis; genotype 1b strain N. In kind it is functional, organism-based. An outline of the steps: as §2

Each structure is given as a SMILES string. Activity calls are given as the source filed them. The rule behind the calls is not given here.

Broadly, the EC50 is the concentration that produces a half-maximal response. With `COc1ccc2c(O[C@@H]3C[C@H]4C(=O)N[C@]5(C(=O)O)C[C@H]5/C=C\CCCCC[C@H](NC(=O)OC5CCCC5)C(=O)N4C3)cc(-c3csc(NC(C)C)n3)nc2c1` [CILUPREVIR], the Activity stood at 37% with Hepatitis C virus [1], 99% in the experiment with Hepatitis C virus [2] and 99% in the experiment with Hepatitis C virus [3]. In the experiment with Hepatitis C virus [4], the midpoint of the response, the EC50, lay at 4 nM.
Turning to `NC(=O)COc1ccc2c(c1)S(=O)(=O)N=C(c1c(O)c3ccccc3n(NC3CCC3)c1=O)N2`, the Activity was determined as 58% with Hepatitis C virus [1]; 93% in the experiment on Hepatitis C virus [2]; 99% with Hepatitis C virus [3]; 0.3% in the experiment with Hepatitis C virus [5]; 0.9% in the experiment on Hepatitis C virus [6]; 56% in the experiment with Hepatitis C virus [7]. Moreover, the Activity in the experiment with Hepatitis C virus [8] is 28%; in the experiment on Hepatitis C virus [9] it was 2.5%; in the experiment on Hepatitis C virus [10], 12.6%; with Hepatitis C virus [11], 4%; with Hepatitis C virus [12], 0.8%; in the experiment with Hepatitis C virus [13] it was 26%. Besides, the Activity in the experiment with Hepatitis C virus [14] is listed as 60%; in the experiment on Hepatitis C virus [15] it was 2.5%; in the experiment on Hepatitis C virus [16] it was 4%. Besides, the midpoint of the response in the experiment with Hepatitis C virus [4], the EC50, lay at 70 nM. Also, the outcome in the experiment with Hepatitis C virus [17] and in the experiment with Hepatitis C virus [18] was inactive.

These data come from ChEMBL document CHEMBL1143825, “Evolution of resistant M414T mutants among hepatitis C virus replicon cells treated with polymerase inhibitor A-782759” (Antimicrob Agents Chemother, 2007).
